From ChEMBL document CHEMBL4261538, “Synthesis and molecular docking studies of xanthone attached amino acids as potential antimicrobial and anti-inflammatory agents” (Medchemcomm, 2017)
≈ marks a conversion by molar mass, not a printed value.

Key:
[1] = tested on: Erythrocyte; assay: Anti-inflammatory activity in human RBC assessed as inhibition of hypotonic solution-induced hemolysis after 10 mins by spectrophotometric method; format: functional, cell-based
In short: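 Human blood (heparinized) washed with 0.9% saline, packed cells made into a 40% v/v stock in isotonic phosphate buffer (154 mM NaCl, 10 mM sodium phosphate, pH 7.4). Stock RBC mixed with hypotonic buffer (50 mM NaCl, 10 mM phosphate, pH 7.4) plus sample at 20–100 µg mL⁻¹.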

[2] = tested on: Fusarium oxysporum; assay: Antifungal activity against Fusarium oxysporum at 100 ug/ml incubated for 48 hrs by agar well diffusion method; format: functional; conditions: read-out: DIZ
In short: (§1)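 Compounds dissolved in DMSO at 5 mg mL⁻¹ and 5–20 µL added to 6 mm wells, giving 25, 50, 75, 100 µg per well. Bavistin was the positive control and DMSO the negative control. Plates incubated at 28 °C for 48 h, then inhibition zone diameter (mm) measured. Values are means of three determinations.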

[3] = tested on: Aspergillus niger; assay: Antifungal activity against Aspergillus niger at 25 ug/ml incubated for 48 hrs by agar well diffusion method; format: functional; conditions: read-out: DIZ; in short: as §1
[4] = tested on: Aspergillus niger; assay: Antifungal activity against Aspergillus niger at 50 ug/ml incubated for 48 hrs by agar well diffusion method; format: functional; conditions: read-out: DIZ; in short: as §1
[5] = tested on: Aspergillus niger; assay: Antifungal activity against Aspergillus niger at 75 ug/ml incubated for 48 hrs by agar well diffusion method; format: functional; conditions: read-out: DIZ; in short: as §1
[6] = tested on: Fusarium oxysporum; assay: Antifungal activity against Fusarium oxysporum at 50 ug/ml incubated for 48 hrs by agar well diffusion method; format: functional; conditions: read-out: DIZ; in short: as §1
[7] = tested on: Candida albicans; assay: Antifungal activity against Candida albicans at 100 ug/ml incubated for 48 hrs by agar well diffusion method; format: functional; conditions: read-out: DIZ; in short: as §1
[8] = tested on: Klebsiella pneumoniae; assay: Antibacterial activity against Klebsiella pneumoniae at 100 ug/ml incubated for 24 hrs by agar well diffusion method; format: functional; conditions: read-out: DIZ
In short: (§2)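 Bacteria grown in nutrient broth at 37 °C for 24 h, then subcultured at room temperature. Compounds dissolved in DMSO at 5 mg mL⁻¹ and 5–20 µL added to 6 mm wells, giving 25, 50, 75, 100 µg per well. Gentamicin was the positive control and DMSO the negative control. Plates held at 37 °C for 24 h, then inhibition zone diameter (mm) measured. Values are means of three determinations.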

[9] = tested on: Escherichia coli; assay: Antibacterial activity against Escherichia coli at 50 ug/ml incubated for 24 hrs by agar well diffusion method; format: functional; conditions: read-out: DIZ; in short: as §2
[10] = tested on: Staphylococcus aureus; assay: Antibacterial activity against Staphylococcus aureus at 75 ug/ml incubated for 24 hrs by agar well diffusion method; format: functional; conditions: read-out: DIZ; in short: as §2
[11] = tested on: Bacillus subtilis; assay: Antibacterial activity against Bacillus subtilis at 50 ug/ml incubated for 24 hrs by agar well diffusion method; format: functional; conditions: read-out: DIZ; in short: as §2
[12] = tested on: Klebsiella pneumoniae; assay: Antibacterial activity against Klebsiella pneumoniae at 25 ug/ml incubated for 24 hrs by agar well diffusion method; format: functional; conditions: read-out: DIZ; in short: as §2
[13] = tested on: Klebsiella pneumoniae; assay: Antibacterial activity against Klebsiella pneumoniae at 50 ug/ml incubated for 24 hrs by agar well diffusion method; format: functional; conditions: read-out: DIZ; in short: as §2
[14] = tested on: Bacillus subtilis; assay: Antibacterial activity against Bacillus subtilis at 75 ug/ml incubated for 24 hrs by agar well diffusion method; format: functional; conditions: read-out: DIZ; in short: as §2
[15] = tested on: Candida albicans; assay: Antifungal activity against Candida albicans at 75 ug/ml incubated for 48 hrs by agar well diffusion method; format: functional; conditions: read-out: DIZ; in short: as §1
[16] = tested on: Escherichia coli; assay: Antibacterial activity against Escherichia coli at 25 ug/ml incubated for 24 hrs by agar well diffusion method; format: functional; conditions: read-out: DIZ; in short: as §2
[17] = tested on: Staphylococcus aureus; assay: Antibacterial activity against Staphylococcus aureus at 100 ug/ml incubated for 24 hrs by agar well diffusion method; format: functional; conditions: read-out: DIZ; in short: as §2
[18] = tested on: Aspergillus niger; assay: Antifungal activity against Aspergillus niger at 100 ug/ml incubated for 48 hrs by agar well diffusion method; format: functional; conditions: read-out: DIZ; in short: as §1
[19] = tested on: Klebsiella pneumoniae; assay: Antibacterial activity against Klebsiella pneumoniae at 75 ug/ml incubated for 24 hrs by agar well diffusion method; format: functional; conditions: read-out: DIZ; in short: as §2
[20] = tested on: Escherichia coli; assay: Antibacterial activity against Escherichia coli at 75 ug/ml incubated for 24 hrs by agar well diffusion method; format: functional; conditions: read-out: DIZ; in short: as §2
[21] = tested on: Bacillus subtilis; assay: Antibacterial activity against Bacillus subtilis at 100 ug/ml incubated for 24 hrs by agar well diffusion method; format: functional; conditions: read-out: DIZ; in short: as §2
[22] = tested on: Fusarium oxysporum; assay: Antifungal activity against Fusarium oxysporum at 75 ug/ml incubated for 48 hrs by agar well diffusion method; format: functional; conditions: read-out: DIZ; in short: as §1
[23] = tested on: Fusarium oxysporum; assay: Antifungal activity against Fusarium oxysporum at 25 ug/ml incubated for 48 hrs by agar well diffusion method; format: functional; conditions: read-out: DIZ; in short: as §1
[24] = tested on: Escherichia coli; assay: Antibacterial activity against Escherichia coli at 100 ug/ml incubated for 24 hrs by agar well diffusion method; format: functional; conditions: read-out: DIZ; in short: as §2
[25] = tested on: Staphylococcus aureus; assay: Antibacterial activity against Staphylococcus aureus at 50 ug/ml incubated for 24 hrs by agar well diffusion method; format: functional; conditions: read-out: DIZ; in short: as §2
[26] = tested on: Staphylococcus aureus; assay: Antibacterial activity against Staphylococcus aureus at 25 ug/ml incubated for 24 hrs by agar well diffusion method; format: functional; conditions: read-out: DIZ; in short: as §2
[27] = tested on: Candida albicans; assay: Antifungal activity against Candida albicans at 25 ug/ml incubated for 48 hrs by agar well diffusion method; format: functional; conditions: read-out: DIZ; in short: as §1
[28] = tested on: Bacillus subtilis; assay: Antibacterial activity against Bacillus subtilis at 25 ug/ml incubated for 24 hrs by agar well diffusion method; format: functional; conditions: read-out: DIZ; in short: as §2
[29] = tested on: Candida albicans; assay: Antifungal activity against Candida albicans at 50 ug/ml incubated for 48 hrs by agar well diffusion method; format: functional; conditions: read-out: DIZ; in short: as §1

SMILES	IC50 [1] [µg/mL]	zone of inhibition at 100 µg/mL [2] [mm]	zone of inhibition at 25 µg/mL [3] [mm]	zone of inhibition at 50 µg/mL [4] [mm]	zone of inhibition at 75 µg/mL [5] [mm]	zone of inhibition at 50 µg/mL [6] [mm]	zone of inhibition at 100 µg/mL [7] [mm]	zone of inhibition at 100 µg/mL [8] [mm]	zone of inhibition at 50 µg/mL [9] [mm]	zone of inhibition at 75 µg/mL [10] [mm]	zone of inhibition at 50 µg/mL [11] [mm]	zone of inhibition at 25 µg/mL [12] [mm]	zone of inhibition at 50 µg/mL [13] [mm]	zone of inhibition at 75 µg/mL [14] [mm]	zone of inhibition at 75 µg/mL [15] [mm]	zone of inhibition at 25 µg/mL [16] [mm]	zone of inhibition at 100 µg/mL [17] [mm]	zone of inhibition at 100 µg/mL [18] [mm]	zone of inhibition at 75 µg/mL [19] [mm]	zone of inhibition at 75 µg/mL [20] [mm]	further results
CC(C)C[C@H](NC(=O)OC(C)(C)C)C(=O)Oc1ccc2c(=O)c3ccccc3oc2c1	64 (≈ 150 µM)	19	10	15	18	12	20	20	10	17	16	8	11	20	16	4	22	22	14	17	zone of inhibition at 100 µg/mL [21]: 24 mm; zone of inhibition at 75 µg/mL [22]: 15 mm; zone of inhibition at 25 µg/mL [23]: 10 mm; zone of inhibition at 100 µg/mL [24]: 21 mm; zone of inhibition at 50 µg/mL [25]: 13 mm; zone of inhibition at 25 µg/mL [26]: 7 mm; zone of inhibition at 25 µg/mL [27]: 8 mm; zone of inhibition at 25 µg/mL [28]: 11 mm; zone of inhibition at 50 µg/mL [29]: 11 mm
CC(C)(C)OC(=O)N[C@@H](CS)C(=O)Oc1ccc2c(=O)c3ccccc3oc2c1	32 (≈ 77 µM)	35	18	26	31	24	34	34	26	32	26	18	24	29	28	18	34	34	30	30	zone of inhibition at 100 µg/mL [21]: 34 mm; zone of inhibition at 75 µg/mL [22]: 30 mm; zone of inhibition at 25 µg/mL [23]: 18 mm; zone of inhibition at 100 µg/mL [24]: 34 mm; zone of inhibition at 50 µg/mL [25]: 28 mm; zone of inhibition at 25 µg/mL [26]: 20 mm; zone of inhibition at 25 µg/mL [27]: 17 mm; zone of inhibition at 25 µg/mL [28]: 20 mm; zone of inhibition at 50 µg/mL [29]: 22 mm
